Reference: ChEMBL document CHEMBL1132464, “Specific nonpeptide photoprobes as tools for the structural study of the angiotensin II AT(1) receptor” (J Med Chem, 1999)

What was measured:
[1] = target: T1, Type-1 angiotensin II receptor A (Rattus norvegicus, UniProt P25095); experiment: The compound was evaluated for the inhibition of [125I]-Sar-AII binding to Angiotensin II receptor, type 1 from purified rat liver membranes.; format: cell membranes, Membrane
T1 sequence (P25095 whole entry): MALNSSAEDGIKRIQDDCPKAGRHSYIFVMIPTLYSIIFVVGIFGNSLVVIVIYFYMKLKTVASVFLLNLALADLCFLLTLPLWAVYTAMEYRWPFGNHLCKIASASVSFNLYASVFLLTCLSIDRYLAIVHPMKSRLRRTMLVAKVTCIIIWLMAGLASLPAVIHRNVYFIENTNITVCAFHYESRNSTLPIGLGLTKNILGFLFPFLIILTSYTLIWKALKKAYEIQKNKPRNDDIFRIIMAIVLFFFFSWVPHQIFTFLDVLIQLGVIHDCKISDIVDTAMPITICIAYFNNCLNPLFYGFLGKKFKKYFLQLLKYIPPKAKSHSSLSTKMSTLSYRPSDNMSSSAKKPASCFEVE
Outline: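 Purified rat liver membranes (AT1 only), 10 μg protein/assay, competition against [125I]Sar1-AII tracer for 30 min at 30 °C in 50 mM phosphate pH 7.4, 5 mM MgCl2, 0.1 mg/mL bacitracin, 0.6% Me2SO, no BSA; triplicates; GF/C filtration; Ki via Ekins equation.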

[2] = target: T2, Type-1 angiotensin II receptor A (Rattus norvegicus) (UniProt P25095); experiment: The compound was evaluated for irreversible binding to [125I]Sar-AII in CHO cells expressing the Angiotensin II receptor, type 1 with UV irradiation.; format: cell-based
T2 sequence (whole entry): T1 sequence (P25095 whole entry)
Outline: (§1)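 CHO cells stably expressing rat AT1A receptor in 24-well clusters; incubated 4 h at 4 °C in dark with photoactivatable ligand (nonpeptide 50 or 10 nM; peptide azido probe 10 nM) in PBS pH 7.4, 5 mM MgCl2, 0.1 mg/mL bacitracin; washed, irradiated or not 5 min at 0 °C, 254 nm; two 30-min 30 °C dissociation incubations; remaining sites titrated with 5 nM [125I]Sar1-AII, 2 h, 4 °C; % of control, triplicates.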

[3] = target: T2, Type-1 angiotensin II receptor A (Rattus norvegicus); experiment: The compound was evaluated for irreversible binding to [125I]Sar-AII in CHO cells expressing the Angiotensin II receptor, type 1 without UV irradiation.; format: cell-based; outline: as §1
Oryctolagus cuniculus = organism: Oryctolagus cuniculus; experiment: The compound was evaluated for the inhibition of AII-induced contraction in the rabbit aorta strips.; format: functional
Outline: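 Rabbit aortic rings (4 mm) in 37 °C organ baths, Krebs-Henseleit gassed O2/CO2 95/5, passive tension 2 g, isometric tension recorded; three to five antagonist concentrations, one per ring, against 3 nM AII contraction; IC50 = concentration halving AII response; mean of six experiments.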

[4] = target: T1, Type-1 angiotensin II receptor A; experiment: The compound was evaluated for the direct binding of tritiated compound to the recombinant Angiotensin II receptor, type 1 stably expressed in CHO cells.; format: cell-based
Outline: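 Intact CHO cells stably expressing rat AT1A, grown to confluence (~5 × 10^5 cells/well), incubated 4 h at 4 °C with graded tritiated ligand in PBS pH 7.4, 5 mM MgCl2, 0.1 mg/mL bacitracin, 0.6% Me2SO; nonspecific binding with excess Sar1-AII or unlabeled nonpeptide; ice-cold washes, NaOH lysis, scintillation counting; Kd by Scatchard analysis, mean of four experiments.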

Structure (SMILES): CCCCc1ncc(CNc2ccccc2C(=O)O)n1Cc1ccc(C(=O)NS(=O)(=O)c2ccccc2N=[N+]=[N-])cc1
- Ki [1]: 1.5 nM
- Control [2]: 55%
- Control [3]: 50%
- IC50 (Oryctolagus cuniculus): 3.5 nM

Structure (SMILES): CCCCc1ncc(CNc2ccccc2C(=O)O)n1Cc1ccc(C(=O)O)cc1
- Ki [1]: 12.1 nM
- IC50 (Oryctolagus cuniculus): 3.6 nM

Structure (SMILES): CCCCc1ncc(CNc2ccccc2C(=O)O)n1Cc1ccc(C(=O)NS(=O)(=O)c2ccccc2Cl)cc1
- Ki [1]: 2.5 nM
- IC50 (Oryctolagus cuniculus): 0.8 nM

Structure (SMILES): [3H]c1nc(CCCC)n(Cc2ccc(C(=O)O)cc2)c1CNc1ccccc1C(=O)O
- Kd [4]: 3.5 nM

Structure (SMILES): [3H]c1nc(CCCC)n(Cc2ccc(C(=O)O)cc2)c1C([3H])Nc1cc(N=[N+]=[N-])ccc1C(=O)O (stereo not given)
- Kd [4]: 11.8 nM

Structure (SMILES): CCCCc1ncc(CNc2cc(N=[N+]=[N-])ccc2C(=O)O)n1Cc1ccc(C(=O)O)cc1
- Ki [1]: 22 nM
- Control [2]: 64%
- Control [3]: 91%
- IC50 (Oryctolagus cuniculus): 6.3 nM

Structure (SMILES): [3H]c1ccc(S(=O)(=O)NC(=O)c2ccc(Cn3c(CNc4ccccc4C(=O)O)cnc3CCCC)cc2)c(Cl)c1
- Kd [4]: 1.3 nM
